# According to ChEMBL document CHEMBL1141656, “N-{[(6-substituted-1,3-benzothiazole-2-yl)amino]carbonothioyl}-2/4-substituted benzamides: synthesis and pharmacological evaluation” (Eur J Med Chem, 2008):
# Columns and labels:
# Mus musculus [1] = assay: Anticonvulsant activity in ip dosed CF1 albino mouse assessed as minimum effective dose after 0.5 hrs by MES screen test; assay type: functional
# Summary of the method: (§1)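 Mice given test compounds i.p. at 30, 100 and 300 mg/kg (one to four mice per dose), suspended in 1% Tween 80 or 0.5% methylcellulose–water. Maximal electroshock seizure test, read at 0.5 and 4 h after dosing. Value is the lowest dose protecting half or more of the mice.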
# Mus musculus [2] = assay: Anticonvulsant activity in ip dosed CF1 albino mouse assessed as minimum effective dose after 4 hrs by MES screen test; assay type: functional; summary of the method: as §1
# Rattus norvegicus [3] = assay: Antidepressant activity in Wistar rat assessed as mean average immobility time during 5 mins of test period at 30 mg/kg, po after 30 mins by forced-swimming test; assay type: functional
# Rattus norvegicus [4] = assay: Hepatotoxicity in Sprague-Dawley rat assessed as total protein level per 100 ml of blood at 30 mg/kg, po after 15 days; assay type: toxicity, organism-based; parameters: dose 30 mg/kg, route oral; details: in vivo, 360 h
# Summary of the method: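 Rats given 30 mg/kg/day p.o. in methylcellulose for two weeks, then anesthetized with ether. Blood was collected from the liver. SGOT, SGPT, alkaline phosphatase, total protein and albumin were measured by reported methods.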
# Mus musculus [5] = species on record: Mus musculus; assay: Neurotoxicity in CF1 albino mouse after 0.5 hrs by rotarod test; assay type: toxicity, organism-based; details: in vivo
# Mus musculus [6] = assay: Anticonvulsant activity in ip dosed CF1 albino mouse assessed as minimum effective dose after 4 hrs by scPTZ test; assay type: functional
# Summary of the method: (§2)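 Mice dosed i.p. at 30, 100 and 300 mg/kg in 1% Tween 80 or 0.5% methylcellulose–water, then challenged 0.5 and 4 h later. PTZ in 0.9% NaCl was injected s.c. at the posterior midline. Mice were watched for 30 min. Protection meant no clonic spasm lasting at least 5 s. Value is the minimum dose active in half or more of the mice.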
# Mus musculus [7] = assay: Anticonvulsant activity in ip dosed CF1 albino mouse assessed as minimum effective dose after 0.5 hrs by scPTZ test; assay type: functional; summary of the method: as §2
# Rattus norvegicus [8] = species on record: Rattus norvegicus; assay: Hepatotoxicity in Sprague-Dawley rat assessed as presence of normal hepatic parenchyma with portal triad and central vein by histopathological study; assay type: toxicity, organism-based; details: in vivo
# Summary of the method: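 Rats were dosed chronically and sacrificed under light ether anesthesia 24 h after the last dose. Livers were removed, washed in normal saline and embedded in paraffin. Sections 5–6 thick were cut, stained with haematoxylin and eosin, and examined microscopically.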
# Mus musculus [9] = species on record: Mus musculus; assay: Neurotoxicity in CF1 albino mouse after 4 hrs by rotarod test; assay type: toxicity, organism-based; details: in vivo
SMILES,Activity (Mus musculus [1]) [mg/kg],Activity (Mus musculus [2]) [mg/kg],Activity (Rattus norvegicus [3]) [s],Activity (Rattus norvegicus [4]) [g],Activity (Mus musculus [5]),Activity (Mus musculus [6]) [mg/kg],Activity (Mus musculus [7]) [mg/kg],Activity (Rattus norvegicus [8]),Activity (Mus musculus [9])
CNCCC(Oc1ccc(C(F)(F)F)cc1)c1ccccc1 (stereo not drawn) [FLUOXETINE],29.6,14.2,–,–,–,–,–,–,–
COc1ccc2nc(NC(=S)NC(=O)c3ccccc3Cl)sc2c1,30,100,42.6,1.98,Not Active,100,100,Non-toxic,Not Active
O=C(NC(=S)Nc1nc2ccc(Cl)cc2s1)c1ccccc1,300,300,29,–,–,300,100,Non-toxic,–
O=C(NC(=S)Nc1nc2ccc(Br)cc2s1)c1ccc(Cl)cc1,100,100,38,–,–,300,300,Non-toxic,–
Cc1ccc2nc(NC(=S)NC(=O)c3ccccc3Cl)sc2c1,30,30,40.4,1.71,Not Active,30,30,Non-toxic,Not Active
Cc1ccc2nc(NC(=S)NC(=O)c3ccc(Cl)cc3)sc2c1,30,100,30,1.88,Not Active,100,100,Non-toxic,Not Active
COc1ccc2nc(NC(=S)NC(=O)c3ccc(Cl)cc3)sc2c1,300,300,43,–,–,300,300,Non-toxic,–
COc1ccc(C(=O)NC(=S)Nc2nc3ccc([N+](=O)[O-])cc3s2)cc1,–,–,27.8,–,–,–,–,Non-toxic,–
O=C(NC(=S)Nc1nc2ccc(F)cc2s1)c1ccc(Cl)cc1,100,300,24.6,–,–,–,–,Non-toxic,–
O=C(NC(=S)Nc1nc2ccc(F)cc2s1)c1ccccc1Cl,30,100,25,1.83,Not Active,300,100,Non-toxic,Not Active
O=C(NC(=S)Nc1nc2ccc(Cl)cc2s1)c1ccccc1Cl,300,300,32.6,–,–,300,300,Non-toxic,–
COc1ccc(C(=O)NC(=S)Nc2nc3ccc(OC)cc3s2)cc1,300,300,16.8,–,–,300,300,Non-toxic,–
O=C(NC(=S)Nc1nc2ccc([N+](=O)[O-])cc2s1)c1ccccc1,300,300,14.8,–,–,300,300,Non-toxic,–
O=C(NC(=S)Nc1nc2ccc(Cl)cc2s1)c1ccc(Cl)cc1,30,100,20.2,1.9,Not Active,300,100,Non-toxic,Not Active
Cc1ccc2nc(NC(=S)NC(=O)c3ccccc3)sc2c1,300,300,29,–,–,300,300,Non-toxic,–
COc1ccc(C(=O)NC(=S)Nc2nc3ccc(Cl)cc3s2)cc1,30,30,34.2,1.79,Not Active,100,30,Non-toxic,Not Active
O=C1NC(=O)C(c2ccccc2)(c2ccccc2)N1 [PHENYTOIN],30,30,–,–,Not Active,–,–,Non-toxic,Not Active
COc1ccc2nc(NC(=S)NC(=O)c3ccccc3)sc2c1,100,100,19.8,–,–,300,300,Non-toxic,–
COc1ccc(C(=O)NC(=S)Nc2nc3ccc(C)cc3s2)cc1,300,300,10.2,–,–,–,–,Non-toxic,–
O=C(NC(=S)Nc1nc2ccc(Br)cc2s1)c1ccccc1Cl,300,300,22.6,–,–,300,300,Non-toxic,–
O=C(NC(=S)Nc1nc2ccc(F)cc2s1)c1ccccc1,30,30,24,1.8,Not Active,100,30,Non-toxic,Not Active
NC(=O)N1c2ccccc2C=Cc2ccccc21 [CARBAMAZEPINE],30,100,–,–,Not Active,100,100,Non-toxic,Not Active
COc1ccc(C(=O)NC(=S)Nc2nc3ccc(F)cc3s2)cc1,–,–,31.2,–,–,–,–,Non-toxic,–
